In the array DNA melting data of Ke et al. (doi:10.1101/2024.01.08.574731):

Tests used:
[1] = folding enthalpy; higher = less favourable; fluorescence melt of hairpins on a sequencing array, two-state fit; conditions: sodium 0.088 M
Outline: (§1)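 To match UV melts, fitted temperatures were raised by 9.35 °C. These fits were bootstrapped two-state models that gave melting temperature and folding enthalpy, combined by inverse variance over four replicates. The input was normalised Cy3 fluorescence of library hairpins with annealed Cy3 and quencher oligos on a sequenced MiSeq flow cell, imaged in 50 mM Na-HEPES pH 8.0, 25 mM NaCl in 2.5 °C steps up to 60 °C.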

[2] = melting temperature; fluorescence melt of hairpins on a sequencing array, two-state fit, raised by 9.35 °C to match UV melts; conditions: sodium 0.088 M
Outline: as §1

Sequence | folding enthalpy [1] [kcal/mol] | Tm [2] [°C]
GATCAACATCTTGATC ((((((....)))))) | -28.1 | 41.5
GCGGTAGGAAACTGCCGC ((((.((....)).)))) | -29.6 | 61.6
GAATGCGAAAGCAGATTC ((((((....)))..))) | -15.6 | 43.2
GATCATAACAATGATC ((((((....)))))) | -32.1 | 47
GCGTTTCGAAAGAAGCGC (((.(((....))).))) | -37.9 | 63.1
GGAGGCGAAAGCCTCTCC ((((((....)))..))) | -8.68 | 54.2
GAGGCACGAAAGTGCTC (((.(((....)))))) | -9.34 | 45.9
GGTTGCGAAAGCACAACC ((((((....)))..))) | -19.6 | 44.2
GGTTACGAAAGTATTACC ((((((....)))..))) | -15.2 | 29.6
GATCTTAAACAAGATC ((((((....)))))) | -24.9 | 38.7
GTTATGGGAAACCATAAC (((((((....))))))) | -43.7 | 54
GGTCTCGAAAGAGAAACC ((((((....)))..))) | -21.5 | 34.7
GTACATGGAAACACGTAC ((((.((....)).)))) | -21.9 | 36.2
GGCGTAGGAAACTGCGTC (.((.((....)).)).) | -19.5 | 44.1
GTGGGCGAAAGCCTCAC ((((((....))).))) | -15.5 | 51.9
GGCAGCCGAAAGGCCGCC (((.(((....))).))) | -22.3 | 66.9
GGGAACGAAAGTTGCCCC ((((((....)))..))) | -10.7 | 68.7
GCGTATCGAAAGATCCGC (((.(((....))).))) | -38.1 | 50.2
GGGTAGCCGAAAGGCCCC (((..(((....)))))) | -16.1 | 54
GTATCTGGAAACAGATAC (((((((....))))))) | -39.5 | 56.1
GATCCGGTGCCGGATC ((((((....)))))) | -59.2 | 58
GATCACATGCGTGATC ((((((....)))))) | -38.4 | 57.8
GAAGGTGGAAACGTCTTC ((((..(....)..)))) | -33 | 36.2

Sequence | folding enthalpy [1] [kcal/mol] | Tm [2] [°C]
GTGAGGGGAAACCTTCAC ((((.((....)).)))) | -28.8 | 46
GATCAACAGCTTGATC ((((((....)))))) | -29.1 | 39.5
GCACGGACGAAAGTCTGC (((..(((....)))))) | -12.9 | 42.5
GATCGAGCCTTCGATC ((((((....)))))) | -39.5 | 56.4
GATCTCACTAGAGATC ((((((....)))))) | -40.9 | 54.3
GATCCCCGCCGGGATC ((((((....)))))) | -40.3 | 57.7
GCCCCGCGAAAGCCGGGC ((((.((....)).)))) | -18.3 | 66.4
GTAACCCGAAAGGGATAC (((.(((....))).))) | -23.4 | 48.6
GATCTGTTACCAGATC ((((((....)))))) | -42.4 | 50.5
GATTGCGAAAGCATGATC ((((((....)))..))) | -11.6 | 36.3
GGCTTAGGAAACTGAGCC ((((.((....)).)))) | -44.6 | 50.4
GATCAATGTTTGATC ((((((...)))))) | -30.8 | 43.8
GCCAGAGCGAAAGCTGGC (((..(((....)))))) | -31.3 | 60
GGGCGTGGAAACACACCC (((.(((....))).))) | -40.7 | 51.8
GTTTTAACGAAAGTTAAC (((..(((....)))))) | -14.7 | 27
GATCCAGGGCTGGATC ((((((....)))))) | -38.3 | 52.4
GTTCCGCGAAAGCGTAAC (((.(((....))).))) | -20.2 | 44.1
GCGTTAGGACGC ((((....)))) | -25.4 | 52.9
GATCGGCCTACCGATC ((((((....)))))) | -36.5 | 57.9
GATCAGGCTGCTGATC ((((((....)))))) | -46.2 | 50.4
GCTAGGCGAAAGCCATGC ((..(((....)))..)) | -17.7 | 53.5
GGCGTCGGAAACGACGTC (.(((((....))))).) | -23.4 | 66.2
GCTCCCGGAAACGGGAAC (.(((((....))))).) | -15 | 43

Sequence | folding enthalpy [1] [kcal/mol] | Tm [2] [°C]
GCGTTTGAAAAAACGC ((((((....)))))) | -32.1 | 65.9
GATTGCGAAAGCATAATC ((((((....)))..))) | -12.8 | 33.1
GGTTGGGGAAACCCAGCC ((.((((....)))).)) | -42.9 | 53.7
GCTGACGAAAGTCCTAGC ((((((....)))..))) | -17 | 34.3
GATCCGGAGCCGGATC ((((((....)))))) | -60.6 | 56.3
CGGACGGAAACGTGTCCG ((((((....)))..))) | -32.8 | 49.5
GCGTCTGGAAACAGACAC (.(((((....))))).) | -12.8 | 42.7
GGAACTCGAAAGAGTCC (((.(((....)))))) | -19.5 | 49.2
GATTCCGGAAACGAAATC ((((.((....)).)))) | -31.6 | 34.3
GCAACGCGAAAGCAATGC (((..((....))..))) | -11.1 | 40.6
GCGCAGCGAAAGCTCAGC ((..(((....)))..)) | -7.58 | 41
GATCAACATTTTGATC ((((((....)))))) | -31.1 | 42.6
GATCGGCAGGCCGATC ((((((....)))))) | -34.9 | 66.8
GAAGTTGGAAACGACTTC (((((.(....).))))) | -39 | 47.4
GCCACCGAAAGGTAAGGC ((((((....)))..))) | -26.9 | 52.6
GACGGCGGAAACGCCGCC (.(((((....))))).) | -8.56 | 54.9
GCGTGGCGAAAGCGCCGC (((..((....))..))) | -19.1 | 56.2
GCTGGGCGAAAGCAGAGC (((..((....))..))) | -19.8 | 49.5
GGCTCCGAAAGGATGCC ((((((....))).))) | -31 | 62.6
GCTATCGGAAACGGTAGC ((((.((....)).)))) | -38 | 51.8
GCGAAGCGAAAGCTTTGC ((.((((....)))).)) | -22.4 | 62.6
GCAGCGCGAAAGCGGGGC ((..(((....)))..)) | -28 | 67.2
GGGATCGAAAGATTACCC ((((((....)))..))) | -17.4 | 32.4

Sequence | folding enthalpy [1] [kcal/mol] | Tm [2] [°C]
GACGCAGGAAACTGCGCC (.(((((....))))).) | -13.5 | 50.2
GATCAGTGAACTGATC ((((((....)))))) | -36.2 | 52.6
GGCTAGGGAAACCCAGCC ((((.((....)).)))) | -39.4 | 52.1
GACGTGAAAACGTC (((((....))))) | -32.7 | 61.8
GGAGTCTCGAAAGAGTCC (((..(((....)))))) | -20.1 | 41.7
GTCACCGGAAACGGTAAC ((.((((....)))).)) | -16.6 | 38.4
GATCATAATCATGATC ((((((....)))))) | -32.1 | 46.2
GATCTGCGCACAGATC ((((((....)))))) | -38.3 | 52.8
GGTTTACGAAAGTACACC (((.(((....))).))) | -28.3 | 45.2
GTTCGTCGAAAGACAAAC (((.(((....))).))) | -16.6 | 41.2
GGAATTCGAAAGAAATCC (((.(((....))).))) | -30.5 | 39.5
GCCCACGGAAACGCGGGC ((((.((....)).)))) | -47.5 | 62.3
GAACACGAAAGTGACTTC ((((((....)))..))) | -20.8 | 35.4
GATCTGCTGCCAGATC ((((((....)))))) | -39.2 | 49.8
GCGTTCTCGAAAGAGCGC (((..(((....)))))) | -34.3 | 51.1
GATCCGATTTCGGATC ((((((....)))))) | -33 | 62.6
GGACTCACGAAAGTGTCC (((..(((....)))))) | -19.3 | 41.5
GTGATAGAAATATCAC ((((((....)))))) | -32.9 | 46.5
GATCATTTCCATGATC ((((((....)))))) | -40.5 | 46.1
GATCTAGCTATAGATC ((((((....)))))) | -40.2 | 47.7
GCACGGCGAAAGCGTTGC (((..((....))..))) | -18.5 | 49.3
GCGGTCGACCGC ((((....)))) | -38.5 | 67.7
GATCGCATATGCGATC ((((((....)))))) | -33.8 | 68.8
